Results: PubChem BioAssay AID493160 (Sanford-Burnham Center for Chemical Genomics, 2011)
The campaign covered roughly 340,000 compounds. About 540 (0.16%) were called active.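 Rule for the calls: active = inhibition above about 35% when tested at 20 µM (limit read from the data); inactive = the rest.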 The sample as a whole holds a higher share of actives than the screen did.

biological target: Hexokinase HKDC1 (Homo sapiens) (UniProt Q2TB90); test: blockers of human HKDC1 enzyme activity – biochemical, fluorescence, uHTS, primary screen (AID 493160); details: recombinant HKDC1, G6PDH/diaphorase resazurin coupled fluorescence; at 20 µM; stronger effect = higher value;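 note: plate controls were DMSO wells with enzyme for no effect and DMSO wells lacking enzyme for full effect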
Sequence (Q2TB90 whole entry, looked up): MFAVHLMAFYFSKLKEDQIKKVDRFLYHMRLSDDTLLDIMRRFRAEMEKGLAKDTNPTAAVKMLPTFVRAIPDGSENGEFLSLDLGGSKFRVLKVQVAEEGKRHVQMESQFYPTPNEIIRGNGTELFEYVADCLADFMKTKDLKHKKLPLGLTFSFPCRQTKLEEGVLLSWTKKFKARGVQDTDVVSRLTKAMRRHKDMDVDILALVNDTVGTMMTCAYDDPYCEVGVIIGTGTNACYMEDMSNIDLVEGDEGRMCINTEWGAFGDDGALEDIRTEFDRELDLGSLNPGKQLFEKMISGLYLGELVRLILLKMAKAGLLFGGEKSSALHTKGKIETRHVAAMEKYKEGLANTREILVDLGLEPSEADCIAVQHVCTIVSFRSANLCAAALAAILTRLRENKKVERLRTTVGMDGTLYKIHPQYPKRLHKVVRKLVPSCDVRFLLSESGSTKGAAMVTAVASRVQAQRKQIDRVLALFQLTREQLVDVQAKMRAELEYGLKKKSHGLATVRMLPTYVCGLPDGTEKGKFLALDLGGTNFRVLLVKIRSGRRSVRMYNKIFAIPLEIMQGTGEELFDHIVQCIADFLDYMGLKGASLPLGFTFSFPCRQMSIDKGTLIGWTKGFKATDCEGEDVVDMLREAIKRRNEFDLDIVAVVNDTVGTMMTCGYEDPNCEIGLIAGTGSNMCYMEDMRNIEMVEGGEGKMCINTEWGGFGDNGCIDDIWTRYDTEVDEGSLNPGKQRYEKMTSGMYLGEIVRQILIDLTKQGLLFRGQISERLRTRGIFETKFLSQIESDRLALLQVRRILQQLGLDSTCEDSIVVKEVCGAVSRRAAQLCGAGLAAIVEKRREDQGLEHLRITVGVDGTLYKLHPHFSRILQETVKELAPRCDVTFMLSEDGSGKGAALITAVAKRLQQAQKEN
In short: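 Test system: recombinant HKDC1 (HK5) hexokinase enzyme, produced in-house; Amount: enzyme 5 µg/mL final; Buffer or medium: Tris pH 8.0 buffer with MgCl2, Tween-20, BSA, BME; Reagent: glucose and ATP substrates; Doses: 20 µM test compound, 1% DMSO; Incubation: 90 min reaction incubation at room temperature, dark; Detection: resorufin fluorescence at 613 nm.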

inhibition, active:
O=C(c1cccnc1)N(c1cc2sc(=O)oc2c2ccccc12)S(=O)(=O)c1ccccc1 38.2%
CCOC(=O)CSc1nc2ccc(C)cc2n2cnnc12 53%
COc1ccc(N(CC(=O)N/N=C/c2cccc3c2OCCO3)S(=O)(=O)c2ccc(NC(C)=O)cc2)cc1 38.1%
CN1c2ccc(C=O)c3c(C=O)ccc(c23)N(C)C1(C)C 36.4%
Cc1cc(C(=O)CCl)c(C)n1CC1COc2ccccc2O1 (stereo not drawn) 38.2%
COc1ccc(NC(=O)CSc2ccc(-c3ccco3)nn2)c(OC)c1 47.3%

inhibition, inactive:
CC(C)N(Cc1nnc(-c2ccccc2Br)o1)C(=O)c1cc(Cl)nc2ccccc12 0.82%
O=C(Cc1ccc(NC(=O)C2CCCN(C(=O)C3CCCCC3)C2)cc1)Nc1cccc(C(=O)N2CCCCC2)c1 (stereo not drawn) -3.33%
Cc1noc(/C=C/c2ccco2)c1S(=O)(=O)N1CCC(C(=O)Nc2ccc(Cl)cn2)CC1 -6%
O=C(COC(=O)Cn1cnc2ccccc2c1=O)NCc1ccccc1Cl -10.3%
COc1ccc(C(C)C)cc1S(=O)(=O)Nc1ncn[nH]1 -3.49%
O=C1COc2ccc(S(=O)(=O)Nc3ccc(OC(F)(F)F)cc3)cc2N1 2.53%
Cc1cccc(-n2c(SCC(=O)Nc3cccc(S(=O)(=O)NC4=NCCCCC4)c3)nc3ccccc3c2=O)c1C 1.69%
C/C=C/c1ccc(OCC(=O)NNC(=O)CN(C)S(=O)(=O)c2ccc(C)cc2)c(OC)c1 0.23%
Cc1noc(C)c1S(=O)(=O)N(C)C[C@H]1Oc2ccc(NC(=O)C3CC3)cc2C(=O)N([C@H](C)CO)C[C@@H]1C 3.28%
O=C(/C=C(O)/C=C/c1ccc(O)cc1)/C=C/c1ccc(O)cc1 5.34%
C=C(C)c1cccc(C(C)(C)NC(=O)NCCN(CC)CC)c1 13%
COc1ccc(CNC(=O)CCN2C(=O)c3ccccc3C2=O)cc1 0.43%
COc1ccc(CN(Cc2ccc(OC)cc2)C(=O)c2cccs2)cc1 1.52%
Cc1ccc(-c2cnc(NC(=O)CCC(=O)N(C)Cc3ccccc3)n2C)cc1 -3.47%
CCCCn1c(N)c(N(CCOC)C(=O)COc2c(C)cccc2C)c(=O)[nH]c1=O -3.46%
CC(C)(C)c1cc(CN2CCN(CCC#N)CC2)cc(C(C)(C)C)c1O 3.39%
COc1nnc(-c2ccc(C)c(S(=O)(=O)N(C)C)c2)c2ccccc12 -2.23%
CCn1cc(C(=O)N2CCN(Cc3ccc4c(c3)OCO4)CC2)c2cc(OC)c(OC)cc2c1=O -2.84%
O=C(COC(=O)c1ccccc1NC(=O)c1ccco1)Nc1ccc2c(c1)OC(F)(F)O2 -9.13%
O=C(O)CCCCCCCCCC[n+]1ccccc1 -10.3%
CCc1cc(CNC(=O)CC2C(=O)NCCN2CC2CCCCC2)on1 (stereo not drawn) -15.1%
O=C(NC(=O)c1ccccc1)Nc1ccccc1O 2.6%
Cc1cc[n+](-c2[nH]c(=O)sc2/C=N/NC(=O)c2ccccc2[O-])cc1C -1.94%
O=C(Cn1c2[n+](c3ccc(C(F)(F)F)cc31)CCCCC2)Nc1c(F)cccc1F 1.03%
O=C(CNC(=O)Cc1ccccc1)NCC(=O)OCC(=O)c1ccccc1Cl 8.72%
Oc1c(C(c2ccco2)N2CCC3(CC2)OCCO3)sc2ncnn12 (stereo not drawn) 0.37%
Cn1nc(C(F)(F)F)cc1-c1ccc(/C=C(\C#N)C(=O)c2cccc(C(F)(F)F)c2)s1 13.8%
CC[C@@]1(C(=O)OC)N[C@H](CN(C)C(C)=O)[C@@H]2C(=O)N(C)C(=O)[C@@H]21 -5.2%
CC(=O)c1c(C)[nH]c(C(=O)COC(=O)c2cccc(S(=O)(=O)N(C)c3ccccc3)c2)c1C 16.7%
CC1CCN(S(=O)(=O)c2ccc(S(=O)(=O)NCc3cccnc3)cc2)CC1 -6.19%
Clc1ccc(C[n+]2cc(-c3ccc(Cl)cc3)n3c2CCC3)cc1 -3.08%
O=C(O)c1ccc(NS(=O)(=O)c2ccc3c(c2)C(=O)c2cc(S(=O)(=O)Nc4ccc(C(=O)O)cc4)ccc2-3)cc1 2.22%
O=C1C(=O)N(CCCN2CCOCC2)C(c2ccc([N+](=O)[O-])cc2)/C1=C(\O)c1ccc2c(c1)OCCO2 (stereo not drawn) -4.72%
O=c1oc2ccccc2c(=O)c2ccccc12 -8.91%
COC(=O)c1c(C)c(C)nc(N)c1C#N 3.54%
Cc1cc2cc3c(N)[nH]nc3nc2cc1C 1.11%
COC(=O)c1cc(OC)ccc1-c1ccc(OC)cc1 6.2%
CCN(CC)C(=O)CSc1nc2ccccc2n1CC(=O)N1CCN(c2ccccc2OC)CC1 -2.34%
Cc1cc(Cl)ccc1NC(=S)N1CCC(C(N)=O)(N2CCCCC2)CC1 -7.07%
COc1ccccc1N(C(=O)Cn1nnc2ccccc21)C(C(=O)NCc1ccco1)c1ccc(C)o1 (stereo not drawn) -6.23%
O=C(O)CCn1cc(/C=C/C(=O)c2ccc(Cl)cc2)c(-c2cccc(Br)c2)n1 17.1%
CCC(C)NC(=O)c1cc(Cl)ccc1OC (stereo not drawn) -12.3%
C=CCn1c(CCNC(=O)c2ccccc2F)nnc1SCC(=O)Nc1ccc(OC)cc1 -6.44%
CCn1c(SCC(=O)Nc2cc(C)ccc2C)nnc1-c1cnccn1 2.21%
COc1ccc(Cl)cc1C(=O)NNC(=O)c1nc2nc(C)cc(C)n2n1 0.07%
O=Cc1cn(-c2ccccc2)nc1-c1ccccn1 -7.78%
COCCNC(=O)c1ccc(-n2c(SCc3cccnc3)nc3ccccc3c2=O)cc1 -1.32%
Cc1nn(C)c(C)c1NS(=O)(=O)c1ccc(OC(F)(F)F)cc1 -3.33%
COc1cc2c3c(c1)/C(=C1/SC(=S)NC1=O)C(=O)N3C(C)(C)C=C2C -4.38%
O=C(CSc1cccc[n+]1[O-])c1ccc(-c2ccccc2)cc1 -4.64%
O=c1[nH]n2c(-c3ccccc3)nc(O)c2c2ccccc12 -18.8%
CCOc1cc(NC(=S)NCCCN(C)C)c(OCC)cc1NC(=O)C1CC1 -8.33%
OC(COCc1ccco1)CN1CCN(c2ccccc2)CC1 (stereo not drawn) -10.6%
CCCCN(C(=O)c1ccc2ccccc2c1)c1c(N)n(CCCC)c(=O)[nH]c1=O -1.92%
C=CC[C@@H](CC(=O)N[C@@H](CO)Cc1ccccc1)C(=O)N[C@H](COC(=O)[C@H](CC=C)CC(=O)OC(C)(C)C)Cc1ccccc1 -4.61%
COc1ccc(N(C(=O)c2cccnc2)S(=O)(=O)c2ccc(OC)c(OC)c2)cc1 -5.15%
COc1ccc(CN2CC(C(=O)NCCc3ccc(Cl)cc3)CC2=O)cc1 (stereo not drawn) -3.16%
Cc1cc(=O)[nH]c2nnnn12 7.5%
CN1CCN(c2ccccc2NC(=O)COc2ccc(C3CCCCC3)cc2)CC1 -0.75%
CCCCn1nnnc1NCc1cc(OC)c(OC)c(OC)c1 10.4%
CCCCCC1CC(COc2ccccc2)OC1=O (stereo not drawn) -1.3%
CCOC(=O)c1ccc2c(c1)nc(SCC(=O)NC(C)C)n2CC -4.33%
CC(C)=CC(=O)Nc1nnc(-c2ccc(F)cc2)s1 6.59%
CC(=O)N(CC1CCCO1)C1(C(=O)NC2CCCC2)CCCCC1 (stereo not drawn) 2.48%
CC(=O)N1CSCC1C(=O)O (stereo not drawn) -1.3%
CCOc1ccccc1-c1nc(CN2CCC(C(=O)N3CCOCC3)CC2)c(C)o1 -3.93%
Cc1ccc(Nc2nnc(SC(C)C(=O)NC3CC3)s2)cc1 (stereo not drawn) -5.42%
COc1ccccc1CNC(=O)[C@@H]1CCCN1C(=O)[C@@H]1Cc2ccccc2CN1C(=O)OC(C)(C)C 3.72%
COc1ccc(CCNc2nc3ccc(C)cc3n3cnnc23)cc1OC 8.2%
NS(=O)(=O)c1ccc(CCNC(=O)c2nc(CS(=O)(=O)c3ccc(Cl)cc3)no2)cc1 4.98%
CCN(CC)C(=O)[C@H]1CC(CC(=O)NCc2ccco2)C(=O)N2CCc3c([nH]c4ccccc34)[C@]12C (stereo partly drawn) -4.97%
Cc1cccc(-n2ncc3c(=O)[nH]c(SCC(=O)Nc4cc(C)on4)nc32)c1 -3.1%
Cc1cc(Cl)c2oc(C(=O)N3CCC(O)(c4ccccc4)CC3)c(C)c2c1 -1.23%
CC(NC(=O)c1ccccc1)C(=O)Nc1ccccc1 (stereo not drawn) -6.92%
CCn1cc(C(=O)OCC(=O)Nc2cccc(C)c2)c(=O)c2ccc(C)nc21 -3.21%
Cc1ccc(C(C)(C)C)c(OCCCCN2CCCC2)c1 -1.47%
COc1ccc2c(c1)C(SCC(=O)NCc1ccccc1)CC(C)(C)O2 (stereo not drawn) 3.48%
CC12CN(NC(=O)c3ccc(Cl)cc3)C3(C#N)CC1CCC23C (stereo not drawn) -3.27%
CCC1SC2=NCCN2C1(O)c1ccc(Cl)cc1 (stereo not drawn) 10.4%
C=CCNC(=O)c1cc2nc(C3CC3)cc(C(F)F)n2n1 14%
Cc1cc(C)n2nc(C(=O)OCC(=O)N(C)CC(=O)Nc3ccc(F)cc3)nc2n1 -5.6%
Cc1cc(C)c(S(=O)(=O)N2CCOCC2)cc1C -10.1%
